The values that follow come from ChEMBL document CHEMBL3085696, “Aurora isoform selectivity: design and synthesis of imidazo[4,5-b]pyridine derivatives as highly selective inhibitors of Aurora-A kinase in cells” (J Med Chem, 2013).

Test [1] has as its target T1, Receptor-type tyrosine-protein kinase FLT3 (Homo sapiens, UniProt P36888).
T1 sequence (P36888 whole entry): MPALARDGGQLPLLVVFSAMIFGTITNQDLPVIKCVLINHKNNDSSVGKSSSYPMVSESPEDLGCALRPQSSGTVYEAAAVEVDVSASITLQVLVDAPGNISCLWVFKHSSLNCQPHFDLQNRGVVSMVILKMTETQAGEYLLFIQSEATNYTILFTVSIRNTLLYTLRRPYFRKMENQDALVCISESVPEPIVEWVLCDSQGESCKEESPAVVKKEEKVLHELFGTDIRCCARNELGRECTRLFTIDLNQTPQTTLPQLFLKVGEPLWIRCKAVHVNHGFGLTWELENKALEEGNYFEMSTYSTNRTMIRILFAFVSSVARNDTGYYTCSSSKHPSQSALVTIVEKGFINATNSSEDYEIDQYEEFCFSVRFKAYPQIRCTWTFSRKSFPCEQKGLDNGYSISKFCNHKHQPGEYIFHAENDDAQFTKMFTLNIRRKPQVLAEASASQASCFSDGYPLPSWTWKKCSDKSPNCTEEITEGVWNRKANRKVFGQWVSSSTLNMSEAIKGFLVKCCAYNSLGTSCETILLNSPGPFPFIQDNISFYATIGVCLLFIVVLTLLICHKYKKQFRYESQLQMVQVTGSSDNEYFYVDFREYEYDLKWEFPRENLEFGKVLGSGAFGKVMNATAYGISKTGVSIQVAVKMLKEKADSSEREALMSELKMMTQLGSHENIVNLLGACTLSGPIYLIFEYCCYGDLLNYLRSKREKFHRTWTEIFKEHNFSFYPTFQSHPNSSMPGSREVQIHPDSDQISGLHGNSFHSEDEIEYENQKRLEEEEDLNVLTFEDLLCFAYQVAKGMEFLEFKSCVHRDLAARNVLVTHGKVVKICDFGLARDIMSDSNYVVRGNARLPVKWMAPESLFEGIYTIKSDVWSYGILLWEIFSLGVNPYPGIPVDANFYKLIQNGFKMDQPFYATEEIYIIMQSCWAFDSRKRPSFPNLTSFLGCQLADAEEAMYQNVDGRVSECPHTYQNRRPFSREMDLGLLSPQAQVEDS
Put plainly: Inhibition of FLT3 (unknown origin) at 1 uM. An outline of the steps: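 Single-concentration (1 μM) profiling within a 110-kinase selectivity panel; activity expressed as percent inhibition of each kinase.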

Test [2] addresses Vascular endothelial growth factor receptor 1 (Homo sapiens) (UniProt P17948). Put plainly: Inhibition of VEGFR1 (unknown origin) at 1 uM. Summed up: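 110-kinase panel profiling, compounds tested at 1 μM, read as percent inhibition.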
Test [3] concerns the target T2, Aurora kinase A (Homo sapiens, UniProt O14965).
T2 sequence (O14965 whole entry): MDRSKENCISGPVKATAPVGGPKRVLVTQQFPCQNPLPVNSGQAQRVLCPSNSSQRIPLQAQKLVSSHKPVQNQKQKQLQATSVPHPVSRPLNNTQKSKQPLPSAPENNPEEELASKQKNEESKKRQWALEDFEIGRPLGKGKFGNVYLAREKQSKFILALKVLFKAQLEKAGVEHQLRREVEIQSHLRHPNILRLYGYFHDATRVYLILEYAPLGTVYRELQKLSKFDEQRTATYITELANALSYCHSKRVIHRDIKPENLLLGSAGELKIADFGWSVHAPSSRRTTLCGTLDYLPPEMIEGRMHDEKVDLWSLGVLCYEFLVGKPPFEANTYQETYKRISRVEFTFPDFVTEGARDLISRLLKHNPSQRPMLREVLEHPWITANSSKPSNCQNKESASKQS
Put plainly: Inhibition of autophosphorylation of N-terminal Myc tagged aurora-A at T288 in human HeLa cells after 2 hrs. The format is cell-based. Summed up: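 Cells transfected with Myc-tagged Aurora-A (wild type or T217E, L215R, R220K mutants) and treated with inhibitor concentrations for 2 h. Lysed in LDS buffer; SDS-type PAGE and western blot. Blots probed for P-T288 (Aurora-A autophosphorylation) and phospho-histone H3 S10 (Aurora-B substrate). Blots quantified; IC50 derived; ratio taken as H3 IC50 over T288 IC50.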

Sequence of Vascular endothelial growth factor receptor 1 (Homo sapiens) (P17948 whole entry): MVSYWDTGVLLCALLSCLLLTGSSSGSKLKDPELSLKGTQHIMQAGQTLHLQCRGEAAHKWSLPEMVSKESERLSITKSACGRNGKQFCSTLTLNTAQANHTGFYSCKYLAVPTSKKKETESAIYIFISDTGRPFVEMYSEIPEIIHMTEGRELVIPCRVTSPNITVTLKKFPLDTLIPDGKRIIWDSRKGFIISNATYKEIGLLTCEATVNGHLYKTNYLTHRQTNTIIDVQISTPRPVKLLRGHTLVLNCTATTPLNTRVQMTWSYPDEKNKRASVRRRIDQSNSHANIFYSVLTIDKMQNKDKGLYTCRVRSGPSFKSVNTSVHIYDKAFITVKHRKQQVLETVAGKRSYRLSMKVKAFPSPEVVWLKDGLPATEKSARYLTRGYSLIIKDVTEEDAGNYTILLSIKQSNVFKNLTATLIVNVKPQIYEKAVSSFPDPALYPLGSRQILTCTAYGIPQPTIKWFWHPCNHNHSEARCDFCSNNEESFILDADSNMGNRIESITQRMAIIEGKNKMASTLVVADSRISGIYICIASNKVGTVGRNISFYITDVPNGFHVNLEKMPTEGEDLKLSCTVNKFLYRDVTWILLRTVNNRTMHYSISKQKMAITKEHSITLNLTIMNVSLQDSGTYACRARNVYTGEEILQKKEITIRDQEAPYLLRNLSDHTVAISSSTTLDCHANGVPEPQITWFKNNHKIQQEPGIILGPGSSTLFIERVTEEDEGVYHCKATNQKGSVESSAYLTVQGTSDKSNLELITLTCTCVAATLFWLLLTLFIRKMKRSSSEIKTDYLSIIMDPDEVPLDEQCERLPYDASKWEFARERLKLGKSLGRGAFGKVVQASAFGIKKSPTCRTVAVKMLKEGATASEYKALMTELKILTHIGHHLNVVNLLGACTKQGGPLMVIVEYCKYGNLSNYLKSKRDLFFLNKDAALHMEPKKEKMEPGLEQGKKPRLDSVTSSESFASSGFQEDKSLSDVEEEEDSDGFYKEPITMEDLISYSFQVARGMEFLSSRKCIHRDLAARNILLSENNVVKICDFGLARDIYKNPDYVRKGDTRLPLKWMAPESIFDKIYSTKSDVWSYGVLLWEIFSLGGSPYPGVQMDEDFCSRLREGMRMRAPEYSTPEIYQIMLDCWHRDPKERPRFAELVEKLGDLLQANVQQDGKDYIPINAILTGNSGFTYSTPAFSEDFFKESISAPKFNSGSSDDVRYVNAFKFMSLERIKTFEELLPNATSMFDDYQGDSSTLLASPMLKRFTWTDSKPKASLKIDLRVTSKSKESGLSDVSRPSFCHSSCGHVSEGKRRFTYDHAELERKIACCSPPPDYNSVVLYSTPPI

Usually IC50 stands for the concentration needed to halve the response being measured. What is called inhibition is how much of the control response was suppressed. The low end stands for a response near the control, the high end for a response far below the control. Regarding `Cc1nn(C)cc1-c1nc2c(Oc3ccc(C(=O)Nc4ccccc4)cc3)c(Cl)cnc2[nH]1`, the IC50 in test [1] was determined as 162 nM; in test [3] it was 160 nM. In addition, the inhibition in test [2] is above 80%.
